Broadly, the AUC is concentration integrated over time. Broadly, the ED50 is the dose that gives a 50% effect, or the effect in half of the subjects. The AUC(0-inf) is the area under the concentration-time curve extrapolated to infinity. A word on the bioavailability: it is the share of a dose that reaches the circulation, judged against a reference dose that is usually intravenous. As usually defined, the IC50 is the concentration that inhibits the measured activity by half. The Cmax is the peak of the concentration-time curve. Usually Tmax stands for the time at which the peak concentration occurs.

For one series, the system named is Rattus norvegicus. The series is described as follows: Volume of distribution at steady state in po dosed rat. The format is ADME, organism-based. The following applies: in vivo.
Series [1] in a line: Ratio of AUC in ICR mouse brain to AUC in ICR mouse plasma at 10 mg/kg, po measured at 9 hrs. The format is ADME, organism-based. The following applies: read-out: Ratio AUC. In outline:
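ICR mice (n=3) given a single oral dose of 10 mg/kg. Brain and plasma were sampled over nine hours, at 0.333, 1, 3, 6 and 9 h. Kp was calculated as AUC_brain/AUC_plasma.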

A short description of series [2]: Half life in po dosed monkey. Format: ADME, organism-based, Macaca mulatta. The conditions noted are these: rhesus monkey, in vivo.
Series [3] relates to Mus musculus. The series is described as follows: Reversal of cognitive deficit in double APP/PS1 transgenic Alzheimer's disease mouse model assessed as increase in spatial memory function by measuring spontaneous alternation at 30 mg/kg, po qd administered for 8 weeks by Y maze test (reference value: 52.64 +/- 4.15%). The format is functional. In outline: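 APP/PS1 double transgenic mice, 29 weeks old, dosed orally once daily at 30 or 100 mg/kg for eight weeks. Y-maze spontaneous alternation (%) was then measured against vehicle-treated mice, and mice were watched for apparent toxicity.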

Series [4] can be described thus: AUC in po dosed ICR mouse. The conditions noted are these: in vivo. Format: ADME, organism-based.
The test system of series [5] is Mus musculus. The series can be described thus: Reversal of cognitive deficit in amyloid beta (1 to 42)-treated Alzheimer's disease ICR mouse model assessed as increase in spatial memory function by measuring spontaneous alternation at 1 mg/kg, po administered for 3 consecutive days by Y maze test relative to control. The format is functional. A digest of the protocol: (§1)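 Acute AD model: preformed Aβ aggregates injected directly into the brains of normal mice to induce acute neurotoxicity. Compound given orally for three consecutive days, then the Y-maze was run. Read-out is percentage of spontaneous alternation, compared against normal and vehicle-treated mice.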

In series [6] the test system is Mus musculus. The series is described as follows: Reversal of cognitive deficit in amyloid beta (1 to 42)-treated Alzheimer's disease ICR mouse model assessed as increase in spatial memory function administered orally for 3 consecutive days by Y maze test. The format is functional. A digest of the protocol: as §1
Series [7] in a line: AUC in po dosed monkey. Format: ADME, organism-based, Macaca mulatta. The following applies: rhesus monkey, in vivo.
A short description of series [8]: AUC (infinity) in mouse at 30 mg/kg, po. The conditions noted are these: in vivo. The format is ADME, organism-based. Set-up: dose 30 mg/kg, time infinity, route oral. In outline: (§2)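 Mice received a single dose of 3 mg/kg i.v. or 3, 10 or 30 mg/kg orally. Plasma concentration-time profiles were analysed for AUC from zero to infinity and to the last measured time (hr*ng/mL), Cmax (ng/mL, C0 after i.v.), Tmax and terminal half-life (hr), and oral bioavailability (%).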

Series [9] is described as follows: Oral bioavailability in monkey. The following applies: rhesus monkey, in vivo. The format is ADME, organism-based, Macaca mulatta.
A short description of series [10]: Oral bioavailability in rat. Format: ADME, organism-based. The conditions noted are these: in vivo.
For series [11], the system named is Mus musculus. The series can be described thus: AUC (infinity) in mouse at 3 mg/kg, iv. The format is ADME, organism-based. On the set-up: dose 3 mg/kg, route intravenous, time infinity. The conditions noted are these: in vivo. A digest of the protocol: as §2
A further series concerns the target T1, Cytochrome P450 1A2 (Homo sapiens, UniProt P05177).
T1 sequence (P05177 whole entry): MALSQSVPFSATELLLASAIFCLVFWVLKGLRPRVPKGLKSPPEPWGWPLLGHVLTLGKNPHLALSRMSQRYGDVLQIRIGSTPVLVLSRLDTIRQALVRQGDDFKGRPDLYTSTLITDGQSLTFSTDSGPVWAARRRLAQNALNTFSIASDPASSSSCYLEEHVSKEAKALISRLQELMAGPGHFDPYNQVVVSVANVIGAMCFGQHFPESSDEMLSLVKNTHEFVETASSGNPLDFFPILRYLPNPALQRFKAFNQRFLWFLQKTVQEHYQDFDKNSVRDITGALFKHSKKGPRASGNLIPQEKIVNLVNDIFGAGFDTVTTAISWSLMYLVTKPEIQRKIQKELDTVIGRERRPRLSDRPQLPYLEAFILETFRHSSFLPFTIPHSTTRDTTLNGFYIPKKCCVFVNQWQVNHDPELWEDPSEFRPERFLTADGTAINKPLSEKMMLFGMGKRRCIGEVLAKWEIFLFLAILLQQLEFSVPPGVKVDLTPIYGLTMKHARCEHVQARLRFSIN
The series is described as follows: Inhibition of CYP1A2 in human liver microsomes preincubated for 5 mins followed by addition of NADPH generating system measured after 20 mins by LC-MS/MS analysis. The format is ADME. A digest of the protocol: (§3)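 Inhibition of each CYP isozyme (1A2, 2A6, 2C8, 2C9, 2C19, 2D6, 3A4) was measured in human liver microsomes. IC50 values were reported in μM.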

The nature of series [12]: Half-life in po dosed dog. The conditions noted are these: in vivo.
The nature of series [13]: Cmax in mouse at 10 mg/kg, po. On the set-up: dose 10 mg/kg, route oral. The conditions noted are these: in vivo. The format is ADME, organism-based. In outline: as §2
Series [14] in a line: Half life in po ICR mouse. The conditions noted are these: in vivo. The format is ADME, organism-based.
The target of the next series is Cytochrome P450 2C9 (Homo sapiens, UniProt P11712). The series is described as follows: Inhibition of CYP2C9 in human liver microsomes preincubated for 5 mins followed by addition of NADPH generating system measured after 20 mins by LC-MS/MS analysis. Format: ADME. A digest of the protocol:
as §3

The nature of series [15]: Terminal half life in mouse at 3 mg/kg, iv. Format: ADME, organism-based. The following applies: in vivo, read-out: beta t1/2 (converted). A digest of the protocol:
(§4)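 Mouse pharmacokinetics: single i.v. dose of 3 mg/kg, or oral doses of 3, 10 and 30 mg/kg. Plasma concentration–time curves gave T1/2 (terminal, hr), Tmax (hr), Cmax, AUC and bioavailability (%).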

The next series addresses T2, Cytochrome P450 2A6 (Homo sapiens, UniProt P11509).
T2 sequence (P11509 whole entry): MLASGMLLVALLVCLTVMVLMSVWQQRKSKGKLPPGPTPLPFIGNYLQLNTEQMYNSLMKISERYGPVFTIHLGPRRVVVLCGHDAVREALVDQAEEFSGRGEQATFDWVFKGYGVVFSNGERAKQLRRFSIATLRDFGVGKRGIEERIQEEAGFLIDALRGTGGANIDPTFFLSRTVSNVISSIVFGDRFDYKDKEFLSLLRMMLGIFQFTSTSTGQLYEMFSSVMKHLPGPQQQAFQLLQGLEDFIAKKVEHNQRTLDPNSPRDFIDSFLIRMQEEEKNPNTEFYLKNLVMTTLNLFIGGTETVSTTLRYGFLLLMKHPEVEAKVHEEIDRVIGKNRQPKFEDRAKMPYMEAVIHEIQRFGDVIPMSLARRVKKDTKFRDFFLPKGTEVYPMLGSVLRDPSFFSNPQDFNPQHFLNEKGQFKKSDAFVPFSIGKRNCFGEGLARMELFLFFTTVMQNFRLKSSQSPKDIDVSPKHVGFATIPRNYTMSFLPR
The series is described as follows: Inhibition of CYP2A6 in human liver microsomes preincubated for 5 mins followed by addition of NADPH generating system measured after 20 mins by LC-MS/MS analysis. Format: ADME. A digest of the protocol:
as §3
(In general: Microsomes from liver hold many membrane-bound enzymes, among them those of drug oxidation.)

Series [16] is described as follows: Tmax in mouse at 30 mg/kg, po. The format is ADME, organism-based. The following applies: in vivo. A digest of the protocol: as §4

Cytochrome P450 2C9, sequence (P11712 whole entry): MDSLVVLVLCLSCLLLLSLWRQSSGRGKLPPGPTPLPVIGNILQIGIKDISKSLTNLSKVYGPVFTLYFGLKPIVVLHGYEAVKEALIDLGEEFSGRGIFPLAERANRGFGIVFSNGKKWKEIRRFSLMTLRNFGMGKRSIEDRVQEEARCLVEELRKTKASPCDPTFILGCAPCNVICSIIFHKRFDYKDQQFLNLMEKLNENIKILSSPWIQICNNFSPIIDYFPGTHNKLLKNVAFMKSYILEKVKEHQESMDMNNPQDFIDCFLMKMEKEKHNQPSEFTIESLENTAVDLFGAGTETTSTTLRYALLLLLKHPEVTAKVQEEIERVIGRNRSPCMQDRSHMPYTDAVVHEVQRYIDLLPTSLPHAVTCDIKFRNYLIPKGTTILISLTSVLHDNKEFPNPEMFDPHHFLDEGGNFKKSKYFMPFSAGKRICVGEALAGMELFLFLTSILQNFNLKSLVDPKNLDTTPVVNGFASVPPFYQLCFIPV

With `COCCCc1ccc2oc(-c3ccc(OC)c(OC)c3)cc2c1`, the Vdss in the series with Rattus norvegicus is 10 L/kg. Besides, in series [1], the Kp at 9 h amounted to 1.4. Besides, the half-life in series [2] was 12.9 h; in series [14], 5.87 h; in series [15] it was 1.4 h. For the same molecule, the Activity was 63.73% in the series on Mus musculus [3], 71.22% with Mus musculus [5] and “Dose-dependent effect” in the series with Mus musculus [6]. For the same molecule, the AUC in series [4] came out at 13200 ng·h/mL; in series [7], 13700 ng·h/mL; with Mus musculus [11], 1325.1 ng·h/mL. In addition, the ED50 in the series on Mus musculus [6] (po) was 0.18 mg/kg. Also, in series [8], the area under the curve AUC(0-inf) came out at 10500 ng·h/mL. Further, the bioavailability stood at 70% in series [9] and 51% in series [10]. The IC50 against Cytochrome P450 1A2, against Cytochrome P450 2C9 and against Cytochrome P450 2A6 was greater than 50 µM in each case. Also, the t1/2 in series [12] was 1.4 h. The same molecule registered a Cmax in [13] of 660 ng/mL. Moreover, in series [16], the Tmax worked out at 3 h.

The record behind these values is ChEMBL document CHEMBL4028909, “Discovery of an Orally Bioavailable Benzofuran Analogue That Serves as a β-Amyloid Aggregation Inhibitor for the Potential Treatment of Alzheimer's Disease” (J Med Chem, 2018).
